Screening data from PubChem.
NSD2 inh – NSD2 histone methyltransferase inhibitors, primary screen, biochemical, AlphaScreen, single concentration, set 2; NSD2 peptide methylation, 120 min; inhibition, % at 12.5 µM; AID 743445, 2014; Histone-lysine N-methyltransferase NSD2 (Homo sapiens), O96028; hit rate 0.54% among 310,000; in the data active means inhibition above about 50%
Fh CTSL1 inh – Fasciola hepatica cathepsin L1 inhibitors, primary screen, counter-screen for PFM18AAP inhibitor project, biochemical, QFRET, fluorogenic peptide substrate | recombinant F. hepatica cathepsin L1, Z-Leu-Arg-MCA fluorescence | inhibition, % at 5.96 µM | hit rate 0.49% among 300,000 | AID 1906, 2009;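 active means inhibition above the mean of all tested compounds plus 3 SD, set per screening campaign, cut at about 17% in these data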;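 further: 0% = plate median of test compound wells and 100% = 1 µM Z-Phe-Ala-diazomethylketone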
TDP2 inh – human TDP2 enzyme inhibitors, primary screen, biochemical, epi absorbance, recombinant enzyme. hit rate 0.34% among 370,000. Tyrosyl-DNA phosphodiesterase 2 (Homo sapiens), O95551. T5PNP hydrolysis, p-nitrophenol absorbance 415 nm. inhibition, % at 12.8 µM;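 active means inhibition above the mean of all tested compounds plus 3 SD, set per campaign, cut at about 25% in these data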;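 further: 0% = DMSO with enzyme and 100% = buffer with substrate but no TDP2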
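Incubation: 2 h at 37 °C; Test system: recombinant human TDP2; Quantity: enzyme 120 nM; Read-out basis: percent inhibition; Medium: 50 mM Tris-HCl pH 7.5 with Mg2+, KCl, DTT, BSA; Repeats: single replicate; Compound: 12.8 µM single point, 1% DMSO; Signal: epi absorbance; Reagent: 5 mM T5PNP chromogenic substrate; Benchmarks: no-enzyme high, DMSO-plus-enzyme low.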
UBC9 SUMO inh – inhibitors of in vitro SUMOylation cascade, primary screen, biochemical, HTRF, uHTS. SUMO-conjugating enzyme UBC9 (Homo sapiens), P63279. HTRF SUMOylation assay, SAE1/SAE2 + UBC9. inhibition, % at 35 µM. hit rate 0.36% among 290,000; in the data active means inhibition above about 50%, passing the limit was not always enough
Alpha artifact – AlphaScreen signal interference with preloaded methylated product, dose response, artefact control for NSD2 inhibitor project, biochemical, cherry-picked samples | hit rate 9.4% among 1,500 | shares compounds with NSD2 inh | AlphaScreen artifact counterscreen, preloaded methylated H4 peptide | AC35, µM (titrated, usually from 10 µM), for the others: top-dose activity change, negative = signal loss; call rule not given here
Numbers without * were called inactive; · = no result shown. Compounds with a hit are over-represented: about 1.2% of the library has one in this group of screens.

SMILES | NSD2 inh | Fh CTSL1 inh | TDP2 inh | UBC9 SUMO inh | Alpha artifact
CCN1/C(=C/C=C/C2=[N+](CC)c3ccccc3C2(C)C)C(C)(C)c2ccccc21 | 55* | · | -1 | · | -11%
Cc1cccc(N=Nc2ccc(N(C)C)cc2)c1 | 51* | 0 | -22 | -5 | 8.4µM*
NC(Cc1ccc(F)cc1)c1csc(Nc2ncccn2)n1 (stereo unspecified) | -3 | · | 10 | · | ·
Nc1c(C(=O)NC2CCCC2)c2nc3ccccc3nc2n1CC1CCCO1 (stereo unspecified) | 82* | 4 | 6 | 102 | 27%
COCCN1C(=O)NC(=O)/C(=C\c2ccc(Br)cc2)C1=O | 1 | -3 | -4 | 15 | ·
CN1CC2CN(Cc3ccccc3)S(=O)(=O)C2C1 (stereo unspecified) | · | · | 0 | · | ·
Cc1ccc(N2C(=O)NC(=O)/C(=C/c3ccc(OC(=O)c4cccs4)cc3)C2=O)cc1 | 127* | -7 | -5 | -5 | -4%
Cc1ccc(C2(O)CN3CCC2CC3)cc1 (stereo unspecified) | -1 | 0 | 2 | -2 | ·
COC(C)(C)CCCC(C)C/C=C/C(C)=C/C(=O)OC(C)C (stereo unspecified) | · | · | 6 | · | ·
Nc1ccc(C2(c3ccc(N)cc3)CN3CCC2CC3)cc1 | 176* | -6 | -1 | -1 | -17%
CN1CCN(c2ccc(F)cc2N)CC1 | 12 | 4 | -14 | 2 | ·
Cc1ccc(N2C(=O)NC(=O)/C(=C\C=C\c3ccco3)C2=O)cc1 | 76* | -3 | -7 | 46 | -6%
CCOC(=O)Cn1cc(C(=O)c2ccccc2)c2ccccc21 | -2 | -1 | 3 | 9 | ·
CC(=O)NC1=C(N2CC2C)C(=O)C(NC(C)=O)=C(N2CC2C)C1=O (stereo unspecified) | 115* | · | 10 | · | -4%
COCCN1C(=O)/C(=C/c2c(OC)cc(OC)cc2OC)C(=O)N(c2ccccc2)C1=O | 52* | 7 | -10 | 6 | -1%
C=CCCC1(C2=CCCCC2)C(=O)NC(=O)NC1=O | -3 | · | 2 | · | ·
CCOc1cc(/C=C2\C(=O)NC(=O)N(CCc3ccc(F)cc3)C2=O)ccc1O | 53* | 2 | 3 | 42 | -8%
O=C1NCN(c2ccccc2)C12CCN(C(c1cc3ccccc3o1)c1nnnn1Cc1ccccc1)CC2 (stereo unspecified) | · | · | -7 | · | ·
CN(C)c1ccccc1 | -3 | · | -3 | · | ·
CC1(C)C(c2ccccc2)=NC(c2cccnc2)N1O (stereo unspecified) | 0 | 5 | -6 | 8 | ·
